≈ marks a conversion by molar mass, not a printed value.
Tests used:
[1] = Solubility in 10% DMSO(expressed as mean of 3 determinations); format: physicochemical; conditions: read-out: S
Procedure, shortened: (§1)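 200 μg of taxane was dissolved in 50 µL of organic solvent (DMA, DMSO or ethanol), then diluted to 500 µL (10% organic) with conjugation buffer: 0.1 M potassium phosphate, 1 mM EDTA, pH 6.5. The mixture was vortexed and centrifuged, and the taxane concentration in the supernatant was measured spectrophotometrically.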

MCF7 [2] = assay: In vitro inhibitory concentration that inhibits 50% of the growth of MCF-7 human breast cell carcinoma cell line after 72 hr of drug exposure.; format: functional, cell-based; conditions: MCF7, 72 h
[3] = Solubility in 10% Ethanol (expressed as mean of 3 determinations); format: physicochemical; conditions: read-out: S; procedure, shortened: as §1
[4] = Solubility in 10% DMA (expressed as mean of 3 determinations); format: physicochemical; conditions: read-out: S; procedure, shortened: as §1
A549 [5] = assay: In vitro inhibitory concentration that inhibits 50% of the growth of A549 non small cell lung carcinoma cell line after 72 hr of drug exposure.; format: functional, cell-based; conditions: Homo sapiens, A549, 72 h
MDR = assay: Inhibitory concentration that inhibits 50% of the growth of LGM MDR human breast cell carcinoma cell line after 72 hr of drug exposure.; format: functional, cell-based
[6] = Inhibitory concentration that inhibits 50% of the growth of Namalwa MDR Burkitts lymphoma MDR cell carcinoma cell line after 72 hr of drug exposure.; format: functional, cell-based; conditions: Homo sapiens
Breast carcinoma cell = assay: Inhibitory concentration that inhibits 50% of the growth of LCC6/P9 human breast cell carcinoma cell line after 72 hr of drug exposure.; format: functional, cell-based
NCI/ADR-RES = assay: Inhibitory concentration that inhibits 50% of the growth of NCI ADR RES human […] cell carcinoma cell line after 72 h of drug exposure.; format: functional, cell-based
[7] = Inhibitory concentration that inhibits 50% of the growth of Namalwa Burkitts lymphoma cell carcinoma cell line after 72 hr of drug exposure.; format: functional, cell-based; conditions: Homo sapiens
MCF7 [8] = assay: Inhibitory concentration that inhibits 50% of the growth of MCF-7 human breast cell carcinoma cell line after 72 hr of drug exposure. (Table 3); format: functional, cell-based; conditions: MCF7, 72 h
[9] = Solubility in 10% DMA(expressed as mean of 3 determinations); format: physicochemical; conditions: read-out: S; procedure, shortened: as §1
MCF7 [10] = assay: In vitro inhibitory concentration that inhibits 50% of the growth of MCF-7 human breast cell carcinoma cell line after 72 hr of drug exposure. (IC50 based on 2 separate determinations); format: functional; conditions: MCF7, 72 h
A549 [11] = assay: In vitro inhibitory concentration that inhibits 50% of the growth of A549 non small cell lung carcinoma cell line after 72 hr of drug exposure. (IC50 based on 2 separate determinations); format: functional; conditions: Homo sapiens, A549, 72 h
[12] = Solubility in 10% DMSO (expressed as mean of 3 determinations); format: physicochemical; conditions: read-out: S; procedure, shortened: as §1

| Structure (SMILES) | solubility [1] [µg/mL] | IC50 (MCF7 [2]) [nM] | solubility [3] [µg/mL] | solubility [4] [µg/mL] | IC50 (A549 [5]) [nM] | IC50 (MDR) [nM] | IC50 [6] [nM] | IC50 (Breast carcinoma cell) [nM] | IC50 (NCI/ADR-RES) [nM] | IC50 [7] [nM] | IC50 (MCF7 [8]) [nM] | solubility [9] [µg/mL] | IC50 (MCF7 [10]) [nM] | IC50 (A549 [11]) [nM] | solubility [12] [µg/mL] |
| --- | --- | --- | --- | --- | --- | --- | --- | --- | --- | --- | --- | --- | --- | --- | --- |
| COc1ccc(OC)c(C(=O)O[C@H]2C3[C@](C)(C(=O)[C@H](O)C4=C(C)[C@@H](OC(=O)[C@H](O)[C@H](C=C(C)C)NC(=O)OC(C)(C)C)C[C@]2(O)C4(C)C)C(OC(=O)CCSSC)C[C@H]2OC[C@@]32OC(C)=O)c1 (stereo partly specified) | 4 (≈ 4.08 µM) | 0.07 | 2 (≈ 2.04 µM) | 10 (≈ 10.2 µM) | 0.13 | – | – | – | – | – | – | – | – | – | – |
| COc1ccc(OC)c(C(=O)O[C@H]2C3[C@](C)(C(=O)[C@H](OC(=O)CCSSC)C4=C(C)[C@@H](OC(=O)[C@H](O)[C@H](C=C(C)C)NC(=O)OC(C)(C)C)C[C@]2(O)C4(C)C)C(O)C[C@H]2OC[C@@]32OC(C)=O)c1 (stereo partly specified) | 14 (≈ 14.3 µM) | 0.05 | 10 (≈ 10.2 µM) | – | 0.09 | 4 | 0.65 | 1 | 15 | 0.53 | 0.4 | 8 (≈ 8.16 µM) | – | – | – |
| CSSCCC(=O)O[C@H]1C(=O)[C@]2(C)C(O)C[C@H]3OC[C@@]3(OC(C)=O)C2[C@H](OC(=O)c2ccccc2)[C@]2(O)C[C@H](OC(=O)[C@H](O)[C@H](C=C(C)C)NC(=O)OC(C)(C)C)C(C)=C1C2(C)C (stereo partly specified) | – | 1 | – | – | 0.8 | – | – | – | – | – | – | – | – | – | – |
| COc1ccc(OC)c(C(=O)O[C@H]2C3[C@](C)(C(=O)[C@H](OC(=O)CCOCCOCCOCCOCCSSC)C4=C(C)[C@@H](OC(=O)[C@H](O)[C@H](C=C(C)C)NC(=O)OC(C)(C)C)C[C@]2(O)C4(C)C)C(O)C[C@H]2OC[C@@]32OC(C)=O)c1 (stereo partly specified) | 82 (≈ 70.9 µM) | 0.06 | 55 (≈ 47.6 µM) | – | 0.29 | 18 | 0.9 | 1.6 | 19 | 0.45 | 0.5 | 79 (≈ 68.3 µM) | – | – | – |
| CSSCCN1CCN(C(=O)O[C@H]2C(=O)[C@]3(C)C(O)C[C@H]4OC[C@@]4(OC(C)=O)C3[C@H](OC(=O)c3ccccc3)[C@]3(O)C[C@H](OC(=O)[C@H](O)[C@H](C=C(C)C)NC(=O)OC(C)(C)C)C(C)=C2C3(C)C)CC1 (stereo partly specified) | – | 1 | – | – | 1.1 | – | – | – | – | – | – | – | – | – | – |
| COc1ccc(OC)c(C(=O)O[C@H]2C3[C@](C)(C(=O)[C@H](OC(=O)CCOCCOCCOCCOCCOCCOCCOCCOCCOCCOCCSSC)C4=C(C)[C@@H](OC(=O)[C@H](O)[C@H](C=C(C)C)NC(=O)OC(C)(C)C)C[C@]2(O)C4(C)C)C(O)C[C@H]2OC[C@@]32OC(C)=O)c1 (stereo partly specified) | 110 (≈ 77.4 µM) | – | 127 (≈ 89.4 µM) | 97 (≈ 68.3 µM) | – | – | – | – | – | – | – | – | 0.58 | 1.1 | – |
| COc1ccc(OC)c(C(=O)O[C@H]2C3[C@](C)(C(=O)[C@H](OC(=O)N4CCN(CCSSC)CC4)C4=C(C)[C@@H](OC(=O)[C@H](O)[C@H](C=C(C)C)NC(=O)OC(C)(C)C)C[C@]2(O)C4(C)C)C(O)C[C@H]2OC[C@@]32OC(C)=O)c1 (stereo partly specified) | 26 (≈ 24.4 µM) | 0.039 | 32 (≈ 30.1 µM) | 26 (≈ 24.4 µM) | 0.3 | – | – | – | – | – | – | – | – | – | – |
| COc1ccc(OC)c(C(=O)O[C@H]2C3[C@](C)(C(=O)[C@H](O)C4=C(C)[C@@H](OC(=O)[C@H](O)[C@H](C=C(C)C)NC(=O)OC(C)(C)C)C[C@]2(O)C4(C)C)C(OC(=O)CCOCCOCCOCCOCCSSC)C[C@H]2OC[C@@]32OC(C)=O)c1 (stereo partly specified) | – | – | 13 (≈ 11.2 µM) | 11 (≈ 9.51 µM) | – | – | – | – | – | – | – | – | 0.32 | 1 | 17 (≈ 14.7 µM) |

Source: ChEMBL document CHEMBL1138754, “Synthesis of taxoids with improved cytotoxicity and solubility for use in tumor-specific delivery” (J Med Chem, 2004)
